Assay outcomes as filed in PubChem BioAssay.
Only some compounds are listed: those with a hit (about 4.3% of all), similar ones and a draw of the others.
Lipid droplet – modulators of hepatic lipid droplet formation. AML12 mouse hepatocytes, oleate lipid droplets, BODIPY imaging. inhibition, % at 6.5 µM. hit rate 0.4% among 240,000. AID 1656;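 active means lipid droplet intensity inhibited by at least 50%, with more than 500 cells counted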
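System: AML12 hepatocytes (mouse). Probe or stimulus: oleic acid at 100 µM to induce lipid droplet formation. Times: overnight treatment with compound plus oleate. Detection: Image-based BODIPY and DAPI two-channel analysis. Evaluation: percent inhibition of filter-corrected integrated lipid droplet intensity per well.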
CR mimetic SO – yeast age-related superoxide inhibition as caloric restriction mimetic | S. cerevisiae aged cells, superoxide DHE fluorescence; hits give low values | superoxide response (% of plate mean), % at 10 µM | hit rate 0.18% among 330,000 | AID 2690;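 active means superoxide response under a set limit, about three screen SD below normal, cut at about 65% in these data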;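 further: yeast aged for seven days with compound at 30 °C before DHE staining; 100% = average MFI of all compound-treated wells on the plate with controls excluded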
SMARCA2 act – activators of SMARCA2 function; hit rate 1% among 370,000; AID 652017; activation, % at 9.1 µM; MG213 cells, MMTV-luciferase reporter, dexamethasone, overnight; in the data active means activation above about 7.8%;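 further: 0% = vehicle wells and 100% = reference activator wells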
SR-BI HDL uptake – mouse SR-BI HDL lipid transfer inhibition; ldlA[mSR-BI] CHO cells, DiI-HDL uptake fluorescence, 3 h; inhibition, % at 12.5 µM; hit rate 0.96% among 320,000; AID 488896;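 active means mean replicate inhibition of at least 70% and a set share of replicates each scoring 70 or more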;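 further: 0% = median of neutral control wells and 100% = median of positive control wells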
AHR activator – human AHR activation; P35869; AHR-responsive luciferase reporter cells, luminescence; activation, % at 5 µM; hit rate 2.5% among 320,000; in the data active means activation above about 47%;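 further: 0% = vehicle wells and 100% = reference agonist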
SR-BI DiI-HDL act – activators of SR-BI mediated HDL lipid uptake; CHO ldlA[mSR-BI] cells, DiI-HDL uptake fluorescence, 3 h; 100 = double the neutral-control signal; activation, % at 12.5 µM; hit rate 0.096% among 320,000; AID 504775;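 active means mean replicate activation of at least 60% and every replicate at or above 60%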;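 further: 0% = median plate neutral-control signal and 100% = twice that signal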
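Test system: SR-BI-overexpressing, LDLR-lacking CHO cells; Medium: Ham's F12 with 0.5% BSA, HEPES 25 mM, pH 7.4; Schedule: 3 h, 37 °C; Technique: bottom-read fluorescence, 550/595 nm.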
AHR act confirm – confirmation of human aryl hydrocarbon receptor activators; shares compounds with AHR activator; human cells, AHR-responsive luciferase reporter, luminescence; activation, % at 9 µM; hit rate 87% among 2,300; AID 2845; in the data active means activation above about 49%;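 further: HepG2 hepatoma cells carrying a DRE-driven firefly luciferase reporter; 0% = vehicle wells and 100% = reference agonist wells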
PXR counter – PXR activation, counter-screen for AHR activators; shares compounds with AHR activator; cell-based PXR reporter, luciferase luminescence; activation, % at 11.6 µM; hit rate 88% among 2,300; AID 434939; in the data active means activation above about 11%;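 further: human hepatoma DPX-2 cells expressing full-length human PXR; 0% = DMSO and 100% = reference agonist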
Target sequence (O75469 whole entry, looked up): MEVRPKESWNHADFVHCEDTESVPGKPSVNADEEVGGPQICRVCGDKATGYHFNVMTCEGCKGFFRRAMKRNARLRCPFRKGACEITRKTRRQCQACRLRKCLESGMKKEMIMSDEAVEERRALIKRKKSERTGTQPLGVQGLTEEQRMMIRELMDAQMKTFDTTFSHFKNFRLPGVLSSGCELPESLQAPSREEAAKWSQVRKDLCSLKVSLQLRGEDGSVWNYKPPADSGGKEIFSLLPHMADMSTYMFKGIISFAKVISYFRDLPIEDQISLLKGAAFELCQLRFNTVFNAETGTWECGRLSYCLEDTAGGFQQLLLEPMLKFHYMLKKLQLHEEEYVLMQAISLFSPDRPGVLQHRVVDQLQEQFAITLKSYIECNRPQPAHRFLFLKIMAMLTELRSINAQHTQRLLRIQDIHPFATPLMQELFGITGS
SMARCA2 act conf – SMARCA2 activation, confirmation screen; hit rate 30% among 3,500; shares compounds with SMARCA2 act; MG213 cells, MMTV-luciferase with dexamethasone, luminescence, overnight; MG213 cells expressing E1A, Rb sequestered; DMSO wells 0%, reference activator 100%; AID 652260; activation, % at 9.1 µM;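 active means activation above its plate's cutoff, the mean activation of tested wells plus 3 SD, cut at about 7.9% in these data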
VP16 Luc act – activates GAL4-VP16 luciferase, flagging SMARCA2 activator hits. activation, % at 9.1 µM. AID 686939. hit rate 41% among 3,500. shares compounds with SMARCA2 act. HEK293 GAL4-VP16 pG5luc reporter, luciferase luminescence; scaled: DMSO wells 0%, SAHA wells 100%;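 active means activation above the solvent-only control well mean plus 3 SD, averaged across control plates, cut at about 5.2% in these data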
Numbers without * were called inactive; ? = inconclusive; . = not tested or not shown.

SMILES	Lipid droplet	CR mimetic SO	SMARCA2 act	SR-BI HDL uptake	AHR activator	SR-BI DiI-HDL act	AHR act confirm	PXR counter	SMARCA2 act conf	VP16 Luc act
O=[N+]([O-])c1cccc(/C([O-])=C(/C(=S)Nc2ccccc2)[n+]2ccccc2)c1	0	100	8.5*	7	83*	-7	43	159*	0	6.3*
Cc1cccc(C(=O)N[C@H](C(=O)Nc2ncc(C)s2)C(C)C)c1	6	107	27*	1	104*	-1	19	364*	26*	0
Cc1ccc(-n2sc3ccccc3c2=O)cc1	-2	110	8.0*	-32	80*	32	74*	30*	11*	2
Cc1cc2c([nH]c3ccccc32)c2c1OC(C)(C)C=C2	23	121	8.3*	66	102*	-66	119*	72*	14*	7.9*
Cc1ccc(C)c(NC(=S)c2ccc3ccccc3n2)c1	56*	101	8.5*	13	88*	-13	104*	16*	7	10*
N#Cc1cccc(Cn2ccc3ccc(-c4ccc5ccn(Cc6cccc(C#N)c6)c5c4)cc32)c1	.	.	-1	.	.	.	.	.	.	.
COc1cc(Cl)c(C)cc1NC(=O)c1ccccc1NC(=O)CN1CCN(c2ccccn2)CC1	.	.	-2	28	.	-28	.	.	.	.
CC(=O)N1c2cc(S(=O)(=O)Nc3c(C)n(C)n(-c4ccccc4)c3=O)c(Br)cc2CC1C (stereo unspecified)	.	.	-4	.	.	.	.	.	.	.
CC(NC(=O)c1c(N)[nH]c(C(=O)c2ccc(Cl)cc2)c1-c1ccc(Br)cc1)c1cccc2ccccc12 (stereo unspecified)	.	.	-2	.	.	.	.	.	.	.
O=C(Oc1cccc(-c2cnc3ccccc3n2)c1)c1ccco1	.	87	10*	-9	99*	9	44	9	8.7*	13*
CCOc1ccc(Cl)cc1/C=N/O	.	105	-1	-10	6	10	.	.	.	.
O=C(Nc1nc2c(s1)CCc1ccccc1-2)c1cccs1	.	94	2	?	85*	-70	158*	20*	.	.
CC(C)C[C@H]1COc2cc(Br)ccc2S(=O)(=O)N1Cc1cn(Cc2ccc(C(F)(F)F)cc2)nn1	.	.	-3	.	.	.	.	.	.	.
COc1ccc(Cn2cc(CN3[C@@H](Cc4ccccc4)COc4cc(Br)ccc4S3(=O)=O)nn2)cc1	.	.	-3	.	.	.	.	.	.	.
c1ccc2oc(C3=NNC(=NC4CC4)SC3)cc2c1	-2	104	9.5*	82*	137*	-82	1	16*	0	6.5*
COc1ccc(-c2cc(C(=O)N3CCN(S(=O)(=O)c4ccc(C)cc4)CC3)[nH]n2)cc1	-5	92	-2	8	111*	-8	2	13*	.	.
CCN(CC)CCNc1nc2cc(OC)c(OC)cc2c2nc(-c3ccccc3)nn12	0	103	9.7*	-6	90*	6	17	5	26*	1
CN(Cc1cn(Cc2ccccc2)nn1)S(=O)(=O)c1ccc(F)cc1Br	.	.	-1	.	.	.	.	.	.	.
c1ccc(-c2nc3nc4ccccc4nc3n2Cc2ccco2)cc1	.	98	8.0*	-1	99*	1	71*	20*	7	14*
COC(=O)c1c(-c2cccnc2)csc1NC(=O)c1ccc2c(c1)OCO2	-1	97	9.4*	16	114*	-16	23	5	7	15*
O=C(Nc1ccccc1C(=O)NCCc1ccccc1)c1ccco1	.	90	9.1*	2	110*	-2	102*	42*	11*	7.4*
COc1cccc(OC)c1C(=O)Nc1sc2c(c1C(N)=O)CCN(Cc1ccccc1)C2	0	109	-1	48	129*	-48	85*	59*	.	.
COC(=O)[C@]12C[C@H](CC(=O)N3CCN(C(=O)C4CC4)CC3)C(=O)N(Cc3ccc4c(c3)OCO4)C1=C[C@H](C(C)C)O[C@@H]2C1CC1	.	.	-1	.	.	.	.	.	.	.
c1ccc(CN=C2NN=C(c3cc4ccccc4o3)CS2)cc1	31	102	0	-1	7	1	.	.	.	.
CCc1ccccc1NC(=O)Nc1ccsc1C(=O)OC	-1	99	-1	21	13	-21	.	.	.	.
SMILES	Lipid droplet	CR mimetic SO	SMARCA2 act	SR-BI HDL uptake	AHR activator	SR-BI DiI-HDL act	AHR act confirm	PXR counter	SMARCA2 act conf	VP16 Luc act
CC(=O)N1N=C(c2ccccc2)CC1c1ccccc1[N+](=O)[O-] (stereo unspecified)	-24	110	-1	8	35	-8	.	.	.	.
COC(=O)C1=C(C)N(Cc2cccc(C(F)(F)F)c2)C(=NCc2cc(OC)c(OC)c(OC)c2)NC1c1ccccc1 (stereo unspecified)	.	.	1	.	.	.	.	.	.	.
Cc1ccc(NC(=O)c2cccc3cccnc23)cc1	-16	101	8.2*	10	121*	-10	110*	30*	20*	9.1*
C#CCn1c(O)c(N=NC(=O)CNC(=O)c2cccnc2)c2ccccc21	0	87	9.8*	-31	92*	31	106*	25*	0	1
CC(=O)C1=CCN(C)CC1	.	.	-5	.	.	.	.	.	.	.
C/C(=N\N=c1/sc2ccccc2n1C)c1ccccn1	4	123	8.1*	-1	104*	1	143*	26*	4	7.5*
CC(=O)Nc1cccc(-c2nc3ccc(NC(C)=O)cc3[nH]2)c1	.	93	0	-4	6	4	.	.	.	.
Cn1c(=O)c([N+](=O)[O-])c(NCCc2ccccc2)c2ccccc21	8	100	12*	15	81*	-15	89*	49*	1	-1
Cc1nc(CC(=O)N/N=C/c2ccc(OCC(=O)O)cc2)cs1	37	103	0	-15	4	15	.	.	.	.
C[C@H]1C2CC(OC(=O)Nc3ccc(C#N)cc3)C(C2)[C@H]2CCCCN21 (stereo partly specified)	.	.	-2	.	.	.	.	.	.	.
COc1cccc(CNC(=O)[C@H]2CCCN2C(=O)[C@H]2CCCN2C(=O)c2c(F)cccc2F)c1	.	.	-2	.	.	.	.	.	.	.
C[C@@H]1CN(c2ccc(N3CCN(C(=O)OC(C)(C)C)C[C@@H]3C)cc2C#N)CCN1Cc1ccccc1	.	.	-3	.	.	.	.	.	.	.
COc1cccc(Nc2nc(-c3cccnc3)cs2)c1	-5	102	11*	20	108*	-20	127*	13*	13*	6.6*
